From ChEMBL document CHEMBL4513216, “Probing the Open Global Health Chemical Diversity Library for Multistage-Active Starting Points for Next-Generation Antimalarials” (ACS Infect Dis, 2020) come the findings set out here.

SMILES strings stand for the structures.

The data set can be described thus: Toxicity liver stage against HepG2, at 10uM. The class given is cell-based. Details: test concentration 10 uM, cell line HepG2-A16-CD81EGFP. Conditions: human, HepG2-A16-CD81EGFP cells; read-out: INHIBITION
In short, it runs like this: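 Uninfected HepG2-A16-CD81EGFP cells, 3 × 10^3 per well, 1536-well, plated on prespotted compound at 10 μM final, parasite-free screening media added to match infected plates; puromycin 10 μM positive, DMSO 0.5% negative; run in parallel with 48 h PbLuc assay at 37 °C, 5% CO2; viability by CellTiter-Glo luminescence, normalized to controls.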
Take `CN(Cc1ccccc1)CC1CC2(CO1)CN(c1nncs1)C2` (stereo unspecified): the cytotoxicity at 10 µM came to 13.7%.

`c1ccc(NCc2cn3c(n2)CN(Cc2nccs2)CC3)nc1`: the cytotoxicity at 10 µM stood at 10.4%.

In the case of `CC(O)CNC(=O)CCc1nc2ncccc2[nH]1` (stereo unspecified), the cytotoxicity at 10 µM was -3.5%.

In the case of `COc1ccc(C(=O)NCCCn2ccnc2)c(OC)n1`, the cytotoxicity at 10 µM worked out at 4.99%.

Regarding `CCC(=O)Nc1c(C)nn(COc2cccc(F)c2)c1C`, the cytotoxicity at 10 µM worked out at 7.77%.

With `CCn1cc(CN(C)S(=O)(=O)c2ccc(C(C)C)cc2)cn1`, the cytotoxicity at 10 µM was determined as 20.1%.

Take `CSc1nc2ccsc2c(=O)n1CC(=O)N(C)C1CCCCC1`: the cytotoxicity at 10 µM came to 0.773%.

In the case of `c1cc(-c2nn3c(CN4CCOCC4)nnc3s2)ccn1`, the cytotoxicity at 10 µM is 11%.

On to `COc1c(CC2CC(CO)=NO2)c(Br)c2c(c1OC)OCO2` (stereo unspecified), for which the cytotoxicity at 10 µM is -1.43%.

For `CN1CCC(Cc2cnc(CNC(=O)Cc3cccc(F)c3)cn2)CC1`, the cytotoxicity at 10 µM is -2.67%.

For `C=Cn1cc(CN2CCN(CC3(c4ccccc4)CC3)CC2)c(C)n1`, the cytotoxicity at 10 µM was found to be 1.78%.

Regarding `CS(=O)(=O)N1CCCC(Cc2cnc(Br)cn2)C1` (stereo unspecified), the cytotoxicity at 10 µM was 17.3%.

As to `Cc1nc(CCC(=O)NC2CCC2)cc(C2CCCNC2)n1` (stereo unspecified), the cytotoxicity at 10 µM came to 1.09%.

Consider `O[C@@H]1CN(Cc2cccnc2)C[C@H]1Oc1ccccc1`, for which the cytotoxicity at 10 µM was -23.2%.

For `O=C1Nc2ccccc2CC12CCCN2Cc1ccc(C(F)(F)F)cc1` (stereo unspecified), the cytotoxicity at 10 µM came out at 30.2%.

On to `CC(C)c1cc(Br)ccc1NC(=O)NC(C)(CO)CO`, for which the cytotoxicity at 10 µM was 9.83%.

In the case of `CN(CC(C)(CO)CO)C(=O)Nc1cc(Cl)cc(Cl)c1`, the cytotoxicity at 10 µM came out at 0.0988%.

`CC(CO)NS(=O)(=O)c1cccc(C(C)C)c1` (stereo unspecified): the cytotoxicity at 10 µM is -20%.

Turning to `CC(C)(CNC(=O)C1(c2cccc(Br)c2)CCOCC1)C(=O)O`, the cytotoxicity at 10 µM turned out to be 2.9%.

As for `CSc1c[nH]nc1NS(=O)(=O)c1cc(F)ccc1C`, the cytotoxicity at 10 µM was 6.98%.

As to `Cc1noc(C)c1CN(C)C(=O)C1CCCc2ccccc21` (stereo unspecified), the cytotoxicity at 10 µM was 2.45%.

As for `CN1CCC(NC(=O)c2cc(F)cc(Cl)c2O)C1=O` (stereo unspecified), the cytotoxicity at 10 µM turned out to be 3.09%.

As for `COc1cc(NCCNC(=O)c2cscc2C)cc(OC)c1`, the cytotoxicity at 10 µM worked out at 1.6%.

With `Cc1occc1C(=O)NCC(=O)N(C)CCCOc1ccc(F)cc1`, the cytotoxicity at 10 µM is -41.9%.

As for `Cc1cc2n(n1)CC(CNCc1cc(C)on1)CN2` (stereo unspecified), the cytotoxicity at 10 µM was -7.93%.

In the case of `Cc1cc(C)n(CC2CCN(CC(O)COc3ccccc3)CC2)n1` (stereo unspecified), the cytotoxicity at 10 µM was -5.58%.

With `CC1COCCN1C(=O)Cc1cc(Cl)c2c(c1)OCCO2` (stereo unspecified), the cytotoxicity at 10 µM is -4.29%.

As for `O=C(NCc1nncn1C1CC1)C1(c2ccc(F)cc2)CCOCC1`, the cytotoxicity at 10 µM was -10.4%.

Take `N#Cc1c(Cl)nsc1NCc1ccc(N2CCCC(C(N)=O)C2)cc1` (stereo unspecified): the cytotoxicity at 10 µM was -9.65%.

Turning to `COc1c(CNCc2ccccc2-n2ccnc2)c(C)nn1C`, the cytotoxicity at 10 µM turned out to be 18.7%.

For `Cc1cccc(NC(=O)CN(C)C(=O)c2ccc(OC(C)C)nc2)n1`, the cytotoxicity at 10 µM is -8.99%.

As to `CC(C)Oc1ncc(C(=O)N2CCC(N(C)C)CC2)cc1Cl`, the cytotoxicity at 10 µM is -4.09%.

For the molecule `COc1ccc(CNC(=O)NCC(=O)NC2CC2)c(C(F)(F)F)c1`, the cytotoxicity at 10 µM is 6.41%.

Regarding `CN(CC(=O)N1CCCC1c1ccccn1)Cc1ccccc1` (stereo unspecified), the cytotoxicity at 10 µM is -0.51%.

In the case of `CCc1cc(CNC(=O)Nc2cc(F)ccc2N2CCCCC2)on1`, the cytotoxicity at 10 µM was -18.9%.

Take `O=C(CN1CCSC2(CCCCC2)C1)NCC(F)(F)F`: the cytotoxicity at 10 µM was -6.4%.

Turning to `Cc1cccc(-c2nnc(C(C)N3CCn4c(C)nnc4C3)o2)c1` (stereo unspecified), the cytotoxicity at 10 µM turned out to be 0.131%.

On to `Cc1csc(C(C#N)C(=O)NCc2cccnc2)n1` (stereo unspecified), for which the cytotoxicity at 10 µM turned out to be 9.6%.

Turning to `CCC1C(=O)NCCN1c1ccnc(C(C)(C)C)n1` (stereo unspecified), the cytotoxicity at 10 µM is -8.37%.

For `CCC1C(=O)NCCN1c1cc(C)ncn1` (stereo unspecified), the cytotoxicity at 10 µM stood at 3.41%.

For `COCCNC(=O)CSc1nnc(OC(C)C)s1`, the cytotoxicity at 10 µM was -5.7%.

`O=C(Cc1ccccc1F)NCC1CCN(CCc2ccccc2)C1` (stereo unspecified): the cytotoxicity at 10 µM is -43.5%.

As to `O=C(CN1CCCCC1Cn1cccn1)NC1CCN(C2CC2)CC1` (stereo unspecified), the cytotoxicity at 10 µM is -4.43%.

Regarding `Cn1cccc1CNC(=O)N(CCO)C1CCCc2ccccc21` (stereo unspecified), the cytotoxicity at 10 µM was -7.45%.

Consider `CC(=O)NC(C)c1ccc(OCC2CC2)c(F)c1` (stereo unspecified), for which the cytotoxicity at 10 µM is -7.81%.

Take `Cc1csc(CNC(=O)Nc2cc(C(F)(F)F)c[nH]c2=O)n1`: the cytotoxicity at 10 µM was -13.7%.

Turning to `COC(=O)CS(=O)(=O)CCC(=O)N1CCCC1c1ccsc1` (stereo unspecified), the cytotoxicity at 10 µM was -16.5%.

On to `Cc1csc([C@@H]2C[C@@H]3CCN(Cc4cc(C)on4)C[C@H]3O2)n1`, for which the cytotoxicity at 10 µM is -106%.

For `CSc1ccc(CN(CCO)C(=O)CCc2ccc(O)cc2)cc1`, the cytotoxicity at 10 µM is -0.711%.

`Cc1ccsc1CN(C)c1cc(N2CCOCC2)ncn1`: the cytotoxicity at 10 µM was -0.33%.

As to `Cc1cc(C[C@@H]2COC[C@@H]2NC(=O)CNC(=O)N(C)C)on1`, the cytotoxicity at 10 µM came out at 2.57%.

On to `Cc1ccc(OC2(C(=O)NC(C)Cc3ccncc3)CCNCC2)cc1` (stereo unspecified), for which the cytotoxicity at 10 µM was -9.89%.

For the molecule `COC(=O)CNc1ccc(-c2nc(Cc3ccc(OC)cc3)no2)cn1`, the cytotoxicity at 10 µM was 1.06%.

Regarding `COCc1ncc(CN2CCC(Oc3ccccc3C)CC2)cn1`, the cytotoxicity at 10 µM was found to be 1.09%.

For the molecule `CCn1c(N)nc2cc(C(=O)N3Cc4ccccc4C3)cnc21`, the cytotoxicity at 10 µM was -8.51%.

Turning to `COCc1cn(CC2CCN(Cc3cc(C)[nH]n3)CC2)nn1`, the cytotoxicity at 10 µM is -2.44%.

As to `CN(C)CCN1CC(C(=O)NCc2cccc(-n3cccn3)c2)CC1=O` (stereo unspecified), the cytotoxicity at 10 µM is -0.0342%.

For the molecule `CC(C)=CCN1CCN(Cc2cc(C)n[nH]2)CC1CCO` (stereo unspecified), the cytotoxicity at 10 µM came out at 1.96%.

Regarding `COCCN(Cc1c(C)nn(C)c1C)C(=O)C1COc2ccccc2C1` (stereo unspecified), the cytotoxicity at 10 µM is -3.87%.

On to `Cc1ncc(C(=O)N2CCC(N3C[C@@H](C)O[C@@H](C)C3)CC2)c(=O)[nH]1`, for which the cytotoxicity at 10 µM was determined as 3.42%.

With `CC(C)N(CCO)C(=O)C1CCC(=O)N(CCc2ccc(Cl)cc2)C1` (stereo unspecified), the cytotoxicity at 10 µM was -8.27%.

For the molecule `Cn1nc(CO)c2c1CCN(c1ncnc3c1CCNCC3)C2`, the cytotoxicity at 10 µM was found to be 0.549%.

On to `CC(C)SCC(=O)N1Cc2cnc(-c3ccccc3)nc2C1`, for which the cytotoxicity at 10 µM came to 1.2%.

With `CN(CCc1ccccn1)C(=O)CCC1CCCN(c2ccncc2)C1` (stereo unspecified), the cytotoxicity at 10 µM is -3.48%.

In the case of `Cc1ccc(OC2(C(=O)O)CCN(C(=O)c3cc(C)oc3C)CC2)cn1`, the cytotoxicity at 10 µM came to 0.0255%.

On to `COc1ccc([C@@H]2CN(C(=O)CCc3cc(Cl)no3)C[C@H]2N(C)C)cc1`, for which the cytotoxicity at 10 µM was 6.1%.

As to `CO[C@H]1CN(C(C)C)C[C@@H]1NC(=O)c1cc(-c2ccccc2F)n[nH]1`, the cytotoxicity at 10 µM is -6.01%.

Regarding `Cc1nc(C(C)C)ncc1C(=O)N1CCCC(N2CCCC2)C1` (stereo unspecified), the cytotoxicity at 10 µM was -20.1%.

`CC(=O)Nc1ncc(S(=O)(=O)N2CCN(C3CCCCC3)CC2)s1`: the cytotoxicity at 10 µM was -4.5%.

`CC(C)c1nc(CN(C)C(=O)CNS(=O)(=O)c2cccs2)cs1`: the cytotoxicity at 10 µM was -6.46%.

In the case of `O=C(CN1CCCCCC1)NCc1cccnc1Oc1ccccc1`, the cytotoxicity at 10 µM is -11.1%.

For the molecule `Cc1ccc(OCc2occc2C(=O)N2CC[C@H](CO)[C@@H](O)C2)cc1`, the cytotoxicity at 10 µM was determined as 14.3%.

Turning to `CN(C)C(=O)N1CCN(C(=O)CCc2ccccc2)[C@H]2CS(=O)(=O)C[C@H]21`, the cytotoxicity at 10 µM was -17.1%.

Consider `CC(C)c1cc(N2CCN(c3ccc(O)cc3)CC2)n2nccc2n1`, for which the cytotoxicity at 10 µM was -5.76%.

With `CCn1nc(CC(C)C)cc1C(=O)N1CC[C@@H](O)C1`, the cytotoxicity at 10 µM came to 16.5%.

In the case of `CC(C)C(=O)N1CCN(C(=O)c2cscn2)[C@H]2CS(=O)(=O)C[C@H]21`, the cytotoxicity at 10 µM was -7.15%.

As for `Cc1c[nH]c(CN(C)C(=O)c2cccc(CCC(C)(C)O)c2)n1`, the cytotoxicity at 10 µM is -6.85%.

For `CNC(=O)c1cccc(C2CNCCN2C)c1` (stereo unspecified), the cytotoxicity at 10 µM was determined as 2.91%.

For `Cc1ccc(C)n1C(C)C(=O)N1CCCN(Cc2cscn2)CC1` (stereo unspecified), the cytotoxicity at 10 µM is -8.36%.

As for `CCN(CC1CCOC1)C(=O)c1ccccc1N1CCOCC1` (stereo unspecified), the cytotoxicity at 10 µM is -13.6%.

As for `CN(CCn1cccn1)S(=O)(=O)N1CCCC1c1ccco1` (stereo unspecified), the cytotoxicity at 10 µM was -9.56%.

As for `Cc1cc(CC(=O)N(CC2CN(C)CCO2)c2nccs2)no1` (stereo unspecified), the cytotoxicity at 10 µM was -7.49%.

As to `Cc1ccc(N2CCCC(NCc3cscn3)C2)nn1` (stereo unspecified), the cytotoxicity at 10 µM was -7.2%.

For `Cc1cc(C[C@@H]2CCC[C@H]2NCc2cc(C)c(O)c(C)c2)on1`, the cytotoxicity at 10 µM stood at 3.37%.

Turning to `CN(Cc1cncnc1)[C@@H]1CN(C(=O)c2ccco2)[C@@H]2CCCO[C@H]12`, the cytotoxicity at 10 µM is -113%.

Take `Cc1ccc(CN2CCc3c(CN4CCCC4)n[nH]c3C2)s1`: the cytotoxicity at 10 µM was determined as 4.41%.

For the molecule `COCC(=O)N1CCC2(CC1)CC(COC)N(Cc1ccccn1)C2` (stereo unspecified), the cytotoxicity at 10 µM is -101%.

For `c1csc(CN2C[C@H](OCC3CCOCC3)[C@H]3COC[C@H]32)n1`, the cytotoxicity at 10 µM is -3.76%.

In the case of `CN1CCO[C@@H]2CN(C(=O)Cc3cccs3)CC[C@@H]2C1`, the cytotoxicity at 10 µM was -103%.

Regarding `CCc1ncnc2c1CCN(Cc1ccc(OC)cc1)CC2`, the cytotoxicity at 10 µM is -0.00161%.

For the molecule `CN(C)CCn1c([C@@H]2CCCO2)cc2cccnc21`, the cytotoxicity at 10 µM was -25.4%.

Turning to `c1ccc2c(c1)SCCC2NCc1ccc(N2CCOCC2)cc1` (stereo unspecified), the cytotoxicity at 10 µM is -4.86%.

Consider `Cc1noc(C)c1CN1CC[C@H]2O[C@@H](C(=O)N3CCCC3)CC[C@H]21`, for which the cytotoxicity at 10 µM was 3.35%.

For `Cc1nc[nH]c1CN1C[C@H]2CC[C@@H](C1)N(C(=O)CCNS(C)(=O)=O)C2`, the cytotoxicity at 10 µM was -10.4%.

For `CCc1nnc(SCC(=O)N2C[C@H]3CC[C@@H](C2)N(CC=C(C)C)C3)[nH]1`, the cytotoxicity at 10 µM is -6.18%.

As for `COCCNc1nc(C)nc2c1CCN(CC1CCC(N)CC1)CC2` (stereo unspecified), the cytotoxicity at 10 µM was -2.84%.
